# rCAG binder: binders of r(CAG) RNA repeats, primary screen, biochemical, fluorescence; inhibition, % at 3 µM; AID 651821, 2012; 370,000 compounds, 1.3% hits; r(CAG) RNA repeat, TO-PRO-1 dye displacement fluorescence;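 active = inhibition above the plate cutoff, the mean of all test compounds on that plate plus 3 SD, cut at about 35% in these data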;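 note: 0% = DMSO alone and 100% = 100 µM mitoxantrone as full dye displacement; higher means more dye released from RNA so lower well fluorescence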
# ASAP1 GAP inh: inhibitors of human ASAP1 ArfGAP activity, primary screen, biochemical, fluorescence polarization; Arf-GAP with SH3 domain, ANK repeat and PH domain-containing protein 1 (Homo sapiens), …; ASAP1-stimulated ARF1 GTP hydrolysis, GDP FP detection; inhibition, % at 16.5 µM; 360,000 compounds, 0.19% hits; AID 624377, 2012; in the data active = inhibition above about 25%;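 note: 0% = vehicle with enzyme and substrate and 100% = no enzyme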
# NadD inh: inhibitors of S. aureus NadD, primary screen, biochemical, colorimetric, uHTS. purified NadD enzyme, colorimetric absorbance read-out. Nicotinate-nucleotide adenylyltransferase NadD (Staphylococcus aureus N315). inhibition, % at 20 µM. AID 602399, 2012. 360,000 compounds, 0.78% hits; in the data active = inhibition above about 26%
# ARFGAP1 inh: inhibitors of rat ARFGAP1 GAP activity, primary screen, biochemical, fluorescence polarization, GDP tracer; ADP-ribosylation factor GTPase-activating protein 1 (Rattus norvegicus), Q62848; Arfgap1-stimulated ARF1 GTP hydrolysis, GDP FP detection; inhibition, % at 16.5 µM; 360,000 compounds, 0.26% hits; AID 651572, 2012;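 active = inhibition above a per-plate limit, mean inhibition of low control wells plus 3 SD, cut at about 25% in these data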;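 note: 0% = DMSO wells with enzyme and 100% = wells lacking Arfgap1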
# Target sequence (Q62848 1-136 limits assumed): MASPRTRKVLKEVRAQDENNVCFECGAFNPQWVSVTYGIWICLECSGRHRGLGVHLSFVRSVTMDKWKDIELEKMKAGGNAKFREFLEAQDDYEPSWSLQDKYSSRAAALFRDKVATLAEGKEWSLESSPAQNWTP
#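 material = rat Arfgap1 catalytic domain, aa 1-136 | also added = human ARF1(Δ1-17)-GTP substrate | compound dosing = one concentration, 16.5 µM, DMSO 1.26% | times = GTP hydrolysis reaction 2 h at 25 °C | measured by = FP, GDP Alexa 633 tracer displaced from anti-GDP antibody, 620/688 nm | evaluation = percent inhibition of Arfgap1-stimulated GTP hydrolysis | replication = single well per compound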
# ARFGAP1 inh conf: ARFGAP1 inhibitor hit confirmation, biochemical, fluorescence polarization, triplicate. shares compounds with ARFGAP1 inh. ARFGAP1-stimulated ARF1 GTP hydrolysis, GDP tracer FP. inhibition, % at 16.5 µM. 890 compounds, 30% hits. AID 651608, 2012;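 active = average inhibition over triplicates above the hit cutoff set in the earlier primary screen, cut at about 25% in these data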;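 note: 0% = Arfgap1 plus ARF1-GTP with DMSO and 100% = wells lacking Arfgap1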
# Target sequence (Q62848 whole entry, looked up): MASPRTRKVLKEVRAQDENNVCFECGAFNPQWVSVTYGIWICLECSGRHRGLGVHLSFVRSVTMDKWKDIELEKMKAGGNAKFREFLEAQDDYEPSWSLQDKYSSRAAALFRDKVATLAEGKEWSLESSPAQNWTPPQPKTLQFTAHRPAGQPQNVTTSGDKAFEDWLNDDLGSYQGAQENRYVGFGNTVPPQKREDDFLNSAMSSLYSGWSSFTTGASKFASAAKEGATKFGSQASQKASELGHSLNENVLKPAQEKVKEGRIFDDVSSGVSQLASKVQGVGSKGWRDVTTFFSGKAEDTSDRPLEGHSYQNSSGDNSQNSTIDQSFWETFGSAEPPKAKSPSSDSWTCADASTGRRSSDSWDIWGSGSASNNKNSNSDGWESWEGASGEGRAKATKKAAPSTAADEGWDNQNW
# * hit, by the source's call; · = no result given. In the library only some 2.2% were active in any assay of this set; here they are far more common.
SMILES,rCAG binder,ASAP1 GAP inh,NadD inh,ARFGAP1 inh,ARFGAP1 inh conf
O=C(NCCN1CCC(n2c(=O)[nH]c3ccccc32)CC1)c1cccc(Cl)c1,-2.2,8.7,-4.7,4.2,·
O=C(COc1ccc(/C=N/NC(=O)c2ccncc2)cc1)Nc1ccc([N+](=O)[O-])cc1,-0.4,3.1,3.9,-1.9,·
O=C(COc1ccc(Cl)cc1)Nc1ccc2c(c1)CCC2,1.2,-6.6,-2.4,29.6*,8.2
COc1cc(/C=N/Nc2ncnc3sc4c(c23)CCC4)ccc1O,6.0,19.0,4.9,25.8*,11.3
COc1ccccc1OCC(=O)NCC1CCCN(C(=O)c2ccccc2C(C)=O)C1 (centres undefined),-4.9,-6.3,3.0,27.9*,-2.6
CCCCOC(=O)Cn1c(-c2ccccc2)nc2ccccc2c1=O,-1.4,-2.9,0.7,1.6,·
CCN1CCN(c2ccc(S(=O)(=O)N3CCOCC3)cc2NC(=O)/C=C/c2ccc(OC)cc2OC)CC1,-1.2,21.1,-2.0,33.2*,22.8
CCC[C@@H]1CCCO[C@@](C(=O)NCCN2CCOCC2)(C(F)(F)F)C1,-5.6,6.0,-7.2,31.0*,-5.0
COCc1cc(C)n(CC(=O)Nc2ccc(N3CCOCC3)c(Cl)c2)c(=O)c1C#N,4.1,11.0,5.5,13.4,·
O=C(Cc1cc(C(F)(F)F)cc(C(F)(F)F)c1)Nc1c(-c2ccccc2)[nH][nH]c1=O,16.9,12.6,·,-7.4,·
CN(C(=O)COC(=O)c1cc([N+](=O)[O-])ccc1N1CCOCC1)C1CCCCC1,1.1,0.5,-0.6,4.1,·
Cc1noc(C)c1S(=O)(=O)NC(=O)C1(C)CCN1C(=O)c1ccccc1CCc1ccccc1 (centres undefined),30.7,-9.5,0.5,0.1,·
CN(Cc1ccccc1)C(=O)OCc1cn(Cc2ccccc2F)nn1,-2.0,·,·,·,·
NC(=O)c1ccc(NC(=O)COC(=O)/C=C/c2cn(-c3ccccc3)nc2-c2cccnc2)cc1,11.1,12.2,25.5,30.0*,45.9*
Cc1ccc2nc(-c3ccc(SCC(=O)Nc4nc(C)cs4)nc3)[nH]c2c1,4.0,-5.6,19.4,25.2*,33.5*
Cc1ccc2[nH]c(O)c(N=NC(N)=S)c2c1,2.9,7.5,0.7,6.7,·
O=C(COc1ccc(Cl)cc1Cl)NCCSc1ccc(Cl)cc1,-2.8,3.6,0.6,29.2*,-2.3
CNC(=O)[C@@H]1C[C@H]1[C@@H](NC(=O)OCc1ccccc1)c1ccccc1,-5.5,4.4,-2.3,25.3*,1.9
COc1ccc(CC(=O)Nc2cc(Cl)ccc2C(=O)O)cc1,8.9,7.1,-9.6,-1.3,·
CC(C)(C)c1ccc(S(=O)(=O)N2CCCC2C(=O)N2CCN(c3ccccc3)CC2)cc1 (centres undefined),7.9,·,·,·,·
Cc1[nH]c2ccccc2c1CC(=O)Nc1ccc(Nc2ccncc2)cc1,9.0,8.7,·,-5.2,·
COC(=O)c1cc(S(=O)(=O)N2CCCN(C(C)=O)CC2)cn1C,2.0,·,·,·,·
COc1ccc(NC(=O)c2cc(C3CCCCN3C(=O)c3cc(C(C)(C)C)nn3C)on2)c(C)c1 (centres undefined),-0.6,0.3,0.2,5.3,·
NS(=O)(=O)c1ccc(CCNC(=O)CNS(=O)(=O)c2cccc(Br)c2)cc1,5.8,2.6,0.5,28.2*,-2.3
Cn1c(=O)c2c(-c3ccccc3F)c3c(nc2n(C)c1=O)-c1ccccc1C3O (centres undefined),0.8,-2.7,-1.9,24.7*,0.4
SMILES,rCAG binder,ASAP1 GAP inh,NadD inh,ARFGAP1 inh,ARFGAP1 inh conf
O=C(NC(=S)Nc1ccc(Cl)c(C(=O)O)c1)c1ccco1,0.0,0.0,-1.2,19.3,·
CCOC(=O)c1ccc(-c2ccc3c(=O)c4ccccc4n(C)c3c2)cc1F,25.0,-11.9,28.6,26.4*,8.1
COC(=O)[C@]12C[C@H](CC(=O)NCc3cccc(C(F)(F)F)c3)C(=O)N(Cc3ccccc3)C1=C[C@H](C(C)(C)C)O[C@@H]2C,3.0,-2.5,·,-1.5,·
CCc1cc(=O)oc2cc(C)c(CN3CCCCC3)c(O)c12,22.5,-7.7,19.7,0.8,·
O=[N+]([O-])c1cccc(-n2cc3ccc([N+](=O)[O-])cc3n2)c1,8.4,18.1,6.1,40.1*,44.8*
CS(=O)(=O)N1CCCC(C(=O)NCc2ccc(F)cc2)C1 (centres undefined),-2.2,-5.6,-1.2,27.2*,2.9
S=C(NCc1cccnc1)Nc1cc(Cl)cc(Cl)c1,3.1,1.4,-7.6,25.2*,1.4
Cc1ccc[n+](C(C)C(=O)c2ccc(Cl)cc2)c1 (centres undefined),-0.4,6.4,-0.2,45.3*,-1.8
Cc1[nH]c2ccccc2c1CC(=O)Nc1ccc(Nc2cccnc2)c(-c2cc(F)cc(F)c2)c1,11.8,7.0,·,26.4*,18.1
Cc1ccc(/C=N/N(Cc2ccccc2)c2ccccc2)o1,-2.2,0.5,7.7,32.9*,1.6
Cc1ccc(S(=O)(=O)N(CCc2ccccc2)CC(=O)N2CCOCC2)cc1,2.4,·,·,·,·
CC12CCC3C(CCC4CC(O)CCC43C)C1CC(O)C2 (centres undefined),-0.1,9.2,-1.2,-2.1,·
O=c1c(C(c2ccc(F)cc2)c2c(O)nc3n(c2=O)CCS3)c(O)nc2n1CCS2,13.6,-16.5,6.7,25.8*,0.0
Nc1nonc1-c1nc2ccccc2n1Cc1ccc(Cl)cc1,3.1,7.7,-1.6,24.7*,1.3
C=CCNc1nc(NCc2cccc(OC)c2)c2sc(-c3ccccc3)cc2n1,8.0,14.2,25.1,26.3*,26.4*
CCOC(=O)C1=CC[C@@H](c2ccccc2)C(C#N)(C#N)[C@H]1/C=C/c1ccccc1,5.9,-1.7,·,12.8,·
Cc1ccc(-c2[nH]ncc2/C=N/n2c(COc3ccccc3)nc3ccccc3c2=O)cc1,8.4,-4.6,8.9,6.8,·
CC(OC(=O)c1cc2c(s1)CCCCC2)C(=O)NC(N)=O (centres undefined),-3.0,-11.6,-3.1,28.4*,-3.6
Cc1ccc(S(=O)(=O)N(C)[C@H]2C[C@H]3c4cc(-c5ccccc5C)ccc4CCN3C[C@H]2[C@H](C)O)cc1,4.3,·,·,·,·
O=C(CN1C(=O)c2ccccc2S1(=O)=O)NCc1cccs1,-2.9,-6.1,-0.3,0.6,·
CCCCC1CCCOC(C(=O)NCCNCCO)(C(F)(F)F)C1 (centres undefined),-0.6,1.0,-5.3,-2.3,·

# Screening data from PubChem.
